For one assay, the system named is LNCaP. Nature of the assay: Cytotoxicity against androgen-dependent human LNCAP cells with T877A AR mutant after 72 hrs by MTT assay. Format: functional, cell-based. The method, boiled down: (§1)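 Cells seeded at 6000–7000 per well in RPMI 1640 with 10% FBS, penicillin and streptomycin, left overnight, then exposed to a range of concentrations from DMSO stock (final DMSO 0.5%) for 72 h. MTT added for a further 2 h and formazan from viable cells read. IC50 taken from survival curves, 50% inhibition relative to 0.5% DMSO control; top concentration 150 µM.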

Assay [1] concerns the target T1, Androgen receptor (Homo sapiens) (UniProt P10275).
T1 sequence (whole entry): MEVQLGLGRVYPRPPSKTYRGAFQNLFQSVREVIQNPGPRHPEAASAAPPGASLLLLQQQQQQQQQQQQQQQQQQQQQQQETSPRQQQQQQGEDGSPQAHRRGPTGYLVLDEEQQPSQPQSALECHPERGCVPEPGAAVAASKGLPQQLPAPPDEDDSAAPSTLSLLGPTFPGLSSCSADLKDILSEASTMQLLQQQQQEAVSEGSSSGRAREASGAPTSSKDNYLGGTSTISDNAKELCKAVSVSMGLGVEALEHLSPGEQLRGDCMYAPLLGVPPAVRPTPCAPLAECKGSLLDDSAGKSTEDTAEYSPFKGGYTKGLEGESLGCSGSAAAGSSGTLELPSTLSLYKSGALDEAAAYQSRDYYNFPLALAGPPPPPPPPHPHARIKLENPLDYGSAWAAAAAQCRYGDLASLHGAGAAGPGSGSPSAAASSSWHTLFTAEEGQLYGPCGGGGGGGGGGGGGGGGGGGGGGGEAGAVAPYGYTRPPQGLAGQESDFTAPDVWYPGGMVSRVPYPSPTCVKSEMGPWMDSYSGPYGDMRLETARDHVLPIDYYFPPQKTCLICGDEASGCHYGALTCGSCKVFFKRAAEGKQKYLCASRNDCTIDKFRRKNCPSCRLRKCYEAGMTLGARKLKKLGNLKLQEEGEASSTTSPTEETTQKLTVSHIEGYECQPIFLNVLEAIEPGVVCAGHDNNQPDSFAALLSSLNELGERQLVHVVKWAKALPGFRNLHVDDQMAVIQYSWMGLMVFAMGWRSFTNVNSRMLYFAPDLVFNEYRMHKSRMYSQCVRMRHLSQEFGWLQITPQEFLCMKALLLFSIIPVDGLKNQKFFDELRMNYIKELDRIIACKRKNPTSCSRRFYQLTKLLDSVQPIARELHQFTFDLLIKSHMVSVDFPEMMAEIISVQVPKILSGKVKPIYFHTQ
Nature of the assay: Antagonist activity at wild type androgen receptor in human PC3 cells transiently transfected with pCMV-MMTV-Luc assessed as suppression of DHT-induced receptor transactivation. Format: functional, cell-based. To be noted: PC-3. The method, boiled down: (§2)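 PC-3 cells seeded 24 h before co-transfection with MMTV-luciferase reporter (100 ng), the wild-type, T877A, W741C or H874Y AR plasmid (10 ng) and Renilla null luciferase (10 ng) using Lipofectamine 2000. Medium switched after 5 h to phenol red-free RPMI 1640 with 10% charcoal-stripped FBS. After 16 h, 0.1 nM DHT ± compound (0.1, 1.0 µM) for 24 h. Dual-luciferase read-out, Renilla-standardized, normalized to DHT alone (100%).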

In assay [2] the test system is T2, Androgen receptor (Homo sapiens), P10275 [H875Y].
T2 sequence (whole entry): T1 sequence (whole entry) with H875Y
Description: Antagonist activity at androgen receptor H874Y mutant in human PC3 cells transiently transfected with pCMV-MMTV-Luc assessed as suppression of DHT-induced receptor transactivation. Conditions: PC-3. Format: functional, cell-based. Summed up: as §2

Assay [3] is described as follows: Cytotoxicity against androgen-dependent human MDA PCa 2b cells with T877A/L701H AR mutant after 72 hrs by MTT assay. It counts as functional, cell-based. The method, boiled down:
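Seeded at 6000–7000 cells per well in BRFF-HPC1 medium with 20% FBS, incubated overnight, then treated with serial concentrations diluted from DMSO stock (final DMSO 0.5%) for 72 h. Viability by MTT, 2 h with reagent, formazan measured. IC50 from survival curves as 50% inhibition versus 0.5% DMSO vehicle; maximum concentration tested 150 µM.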
A general note: Tetrazolium assays rely on reduction of a dye to a coloured formazan, in cell work by metabolically active cells.

Assay [4] is described as follows: Cytotoxicity against androgen-independent human C4-2B cells with T877A mutant after 72 hrs by MTT assay. Format: functional, cell-based. Conditions: LNCaP C4-2B. Summed up: as §1
The subject of assay [5] is Androgen receptor (Homo sapiens), P10275 [T878A]. Description: Antagonist activity at androgen receptor T877A mutant in human PC3 cells transiently transfected with pCMV-MMTV-Luc assessed as suppression of DHT-induced receptor transactivation. It counts as functional, cell-based. To be noted: PC-3. Summed up: as §2
Assay [6] is described as follows: Cytotoxicity against human RWPE1 cells after 72 hrs by MTT assay. It counts as cell-based. To be noted: RWPE-1, 72 h. The method, boiled down:
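Non-tumorigenic prostate epithelial line plated at 6000–7000 cells per well in keratinocyte serum-free medium with 0.05 mg/mL bovine pituitary extract and 5 ng/mL EGF; overnight attachment, then compounds at various concentrations in 0.5% final DMSO for 72 h. MTT 2 h, formazan read; IC50 from survival curves versus DMSO control.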

For the next assay, the system named is PC-3. Nature of the assay: Cytotoxicity against androgen-independent human PC3 cells after 72 hrs by MTT assay. It counts as functional, cell-based. To be noted: PC-3, 72 h. The method, boiled down:
as §1

This is an account of results in ChEMBL document CHEMBL1136847, “Syntheses and potential anti-prostate cancer activities of ionone-based chalcones” (Bioorg Med Chem Lett, 2009).

Changes are numbered by the printed parent chain.

Androgen receptor (Homo sapiens), P10275 [T878A], sequence (P10275 whole entry T878A): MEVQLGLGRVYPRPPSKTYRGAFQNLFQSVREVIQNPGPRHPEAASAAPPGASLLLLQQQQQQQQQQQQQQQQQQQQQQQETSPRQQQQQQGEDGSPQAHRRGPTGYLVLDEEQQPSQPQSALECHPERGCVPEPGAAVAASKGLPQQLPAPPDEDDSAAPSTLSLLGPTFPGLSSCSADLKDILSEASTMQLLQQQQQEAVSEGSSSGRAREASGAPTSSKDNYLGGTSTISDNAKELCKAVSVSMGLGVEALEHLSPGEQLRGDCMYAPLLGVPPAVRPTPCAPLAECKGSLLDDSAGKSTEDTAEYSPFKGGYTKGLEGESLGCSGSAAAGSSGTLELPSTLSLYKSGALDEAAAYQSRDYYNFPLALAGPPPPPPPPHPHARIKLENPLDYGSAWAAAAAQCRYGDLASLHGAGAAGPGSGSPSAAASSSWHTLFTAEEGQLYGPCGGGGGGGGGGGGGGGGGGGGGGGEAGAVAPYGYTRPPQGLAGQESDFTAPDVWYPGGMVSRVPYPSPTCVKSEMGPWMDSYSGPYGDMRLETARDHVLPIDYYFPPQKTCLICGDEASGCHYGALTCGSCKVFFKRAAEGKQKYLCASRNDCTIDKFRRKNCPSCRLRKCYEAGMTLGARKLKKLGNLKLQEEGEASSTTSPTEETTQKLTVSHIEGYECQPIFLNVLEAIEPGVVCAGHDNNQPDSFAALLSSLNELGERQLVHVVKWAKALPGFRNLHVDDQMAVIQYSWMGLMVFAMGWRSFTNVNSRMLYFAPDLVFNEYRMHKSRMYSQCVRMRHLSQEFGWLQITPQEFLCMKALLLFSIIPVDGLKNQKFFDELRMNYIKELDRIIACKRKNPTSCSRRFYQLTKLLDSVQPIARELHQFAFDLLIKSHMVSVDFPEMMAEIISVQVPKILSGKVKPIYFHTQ

As usually defined, the IC50 is the midpoint of a concentration-inhibition curve. High values mean lower potency, low ones higher potency. Consider `CC1=C(/C=C/C(=O)/C=C/c2cccc(C(F)(F)F)c2)C(C)(C)CCC1O` (stereo not drawn), for which the IC50 with LNCaP was determined as 740 nM; in assay [3] it was 2600 nM; in assay [4], 1400 nM; in assay [6], 730 nM; with PC-3 it was 3500 nM. Besides, the Activity result in assay [1], in assay [2] and in assay [5] was “Dose-dependent effect” in each case.
